Measured values published in ChEMBL document CHEMBL4765263, “Design, synthesis, biological evaluation of 6-(2-amino-1H-benzo[d]imidazole-6-yl)quinazolin-4(3H)-one derivatives as novel anticancer agents with Aurora kinase inhibition” (Eur J Med Chem, 2020).
Each block holds one molecule with its values, some of them ahead of it.

Assays:
PC-3 = assay: Cytotoxicity against human PC-3 cells assessed as reduction in cell viability incubated for 72 hrs by MTT assay; assay type: functional, cell-based; conditions: PC-3, 72 h
Procedure, shortened: (§1)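 MTT viability assay. Cells kept in DMEM with 10% FBS at 37 °C and 5% CO2. Seeded at 5×10^3 cells per well and exposed to a range of compound concentrations from 20 mM DMSO stocks. IC50 is the mean of triplicate measurements.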

MDA-MB-231 = assay: Cytotoxicity against human MDA-MB-231 cells assessed as reduction in cell viability incubated for 72 hrs by MTT assay; assay type: functional, cell-based; conditions: MDA-MB-231, 72 h; procedure, shortened: as §1
SH-SY5Y = assay: Cytotoxicity against human SH-SY5Y cells assessed as reduction in cell viability incubated for 72 hrs by MTT assay; assay type: functional, cell-based; procedure, shortened: as §1
[1] = Solubility of compound in water; assay type: physicochemical; conditions: buffer

SMILES: CCS(=O)(=O)Nc1nc2ccc(-c3ccc4ncn(C)c(=O)c4c3)cc2[nH]1
IC50 (PC-3): > 20 µM
IC50 (MDA-MB-231): > 20 µM
IC50 (SH-SY5Y): > 20 µM

SMILES: O=C(Nc1nc2ccc(-c3ccc4ncn(CCN5CCOCC5)c(=O)c4c3)cc2[nH]1)C1CCCCC1
IC50 (PC-3): 16.5 µM
IC50 (MDA-MB-231): 10.2 µM
IC50 (SH-SY5Y): 14.2 µM

SMILES: CCC(=O)Nc1nc2ccc(-c3ccc4nc(CN5CCOCC5)n(C)c(=O)c4c3)cc2[nH]1
IC50 (PC-3): 1.65 µM
IC50 (MDA-MB-231): 0.94 µM
IC50 (SH-SY5Y): 1.08 µM

SMILES: CCC(=O)Nc1nc2ccc(-c3ccc4ncn(C)c(=O)c4c3)cc2[nH]1
IC50 (PC-3): > 20 µM
IC50 (MDA-MB-231): 13.5 µM
IC50 (SH-SY5Y): 18.1 µM

SMILES: CCC(=O)Nc1nc2ccc(-c3ccc4ncn(CCCN5CCOCC5)c(=O)c4c3)cc2[nH]1
IC50 (PC-3): 3.21 µM
IC50 (MDA-MB-231): 1.22 µM
IC50 (SH-SY5Y): 1.68 µM

solubility [1]: Soluble
SMILES: CN(C)C(=O)Nc1nc2ccc(-c3ccc4ncn(CCN5CCOCC5)c(=O)c4c3)cc2[nH]1
IC50 (PC-3): 6.45 µM
IC50 (MDA-MB-231): 4.85 µM
IC50 (SH-SY5Y): 3.92 µM

SMILES: O=C(Nc1nc2ccc(-c3ccc4ncn(CCN5CCOCC5)c(=O)c4c3)cc2[nH]1)C1CC1
IC50 (PC-3): 11.2 µM
IC50 (MDA-MB-231): 1.61 µM
IC50 (SH-SY5Y): 7.33 µM

solubility [1]: Soluble
SMILES: COC(=O)Nc1nc2ccc(-c3ccc4ncn(CCN5CCOCC5)c(=O)c4c3)cc2[nH]1
IC50 (PC-3): > 20 µM
IC50 (MDA-MB-231): > 20 µM
IC50 (SH-SY5Y): > 20 µM

SMILES: CCC(=O)Nc1nc2ccc(-c3ccc4nc(CN5CCN(C(=O)CC)CC5)n(C)c(=O)c4c3)cc2[nH]1
IC50 (PC-3): > 20 µM
IC50 (MDA-MB-231): > 20 µM
IC50 (SH-SY5Y): 5.49 µM

SMILES: O=C(Nc1nc2ccc(-c3ccc4ncn(CCN5CCOCC5)c(=O)c4c3)cc2[nH]1)N1CCOCC1
IC50 (PC-3): > 20 µM
IC50 (MDA-MB-231): > 20 µM
IC50 (SH-SY5Y): > 20 µM
